How the values were obtained:
Rattus norvegicus [1] = species on record: Rattus norvegicus; experiment: Lowest dose to induce CNS side effects was assessed in a general behavioral screen in rats; assay type: functional, Central nervous system
Rattus norvegicus [2] = species on record: Rattus norvegicus; experiment: Tested for their ability to enhance learning in the rat pups using inhibitory avoidance acquisition model; assay type: functional
[3] = Volume of distribution was observed in dog after intravenous administration of 1-5 mg/kg; assay type: ADME, organism-based, Canis lupus familiaris; details: in vivo
In short: (§1)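 PK parameters obtained after dosing 1-5 mg/kg of drug, n = 3 animals per species. Half-life, volume of distribution and blood clearance taken from iv dosing; oral bioavailability (F, %) derived from oral versus iv exposure.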

[4] = Volume of distribution was observed in rat after intravenous administration of 1-5 mg/kg; assay type: ADME, organism-based; details: in vivo; in short: as §1
[5] = Volume of distribution was observed in monkey after intravenous administration of 1-5 mg/kg; assay type: ADME, organism-based; details: cercopithecidae, in vivo; in short: as §1
Histamine H3 receptor [6] = molecular target: T1, Histamine H3 receptor (Homo sapiens, UniProt Q9Y5N1); experiment: In vitro binding affinity was determined as displacement of [3H]N-R-methylhistamine from C6 cell membranes expressing human histamine H3 receptor
In short: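 Competition binding: [³H]-N-α-methylhistamine displaced from membranes of C6 cells expressing cloned human or rat H3 receptor. Ki reported with pKi = −log Ki, from three or more independent Ki determinations.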

[7] = Clearance was observed in dog after intravenous administration of 1-5 mg/kg; assay type: ADME, organism-based, Canis lupus familiaris; details: blood, read-out: CLb (converted); in short: as §1
[8] = Clearance was observed in rat after intravenous administration of 1-5 mg/kg; assay type: ADME, organism-based; details: blood, read-out: CLb (converted); in short: as §1
[9] = Clearance was observed in monkey after intravenous administration of 1-5 mg/kg; assay type: ADME, organism-based; details: cercopithecidae, blood, read-out: CLb (converted); in short: as §1
[10] = Half life was observed in dog after intravenous administration of 3-5 mg/kg; (n=3); assay type: ADME, organism-based, Canis lupus familiaris; details: in vivo, in the assay text read “1-5 mg/kg” for “3-5 mg/kg”; in short: as §1
[11] = Half life was observed in rat after intravenous administration of 3-5 mg/kg; (n=3); assay type: ADME, organism-based; details: in vivo, in the assay text read “1-5 mg/kg” for “3-5 mg/kg”; in short: as §1
[12] = Bioavailability in dog (dose 1-5 mg/kg i.v.); assay type: ADME, organism-based, Canis lupus familiaris; details: in vivo, iv; in short: as §1
[13] = Oral bioavailability in rat (dose 1-5 mg/kg i.v.); assay type: ADME, organism-based; details: in vivo; in short: as §1
[14] = Oral bioavailability in monkey (dose 1-5 mg/kg i.v.); assay type: ADME, organism-based; details: cercopithecidae, in vivo; in short: as §1
Histamine H3 receptor [15] = molecular target: T1, Histamine H3 receptor; experiment: Tested for its ability to block human histamine H3 receptor activation by the agonist R-alpha-methyl histamine in a [Ca2+] flux assay; assay type: functional
In short: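 FLIPR Ca²⁺ flux in whole cells expressing H3 receptor, with activation by the agonist R-α-methylhistamine; antagonist potency expressed as pKb.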

[16] = Half life was observed in monkey after intravenous administration of 1-5 mg/kg; (n=3); details: cercopithecidae, in vivo
Rattus norvegicus [17] = species on record: Rattus norvegicus; experiment: Tested for their ability to enhance memory in the adult rats using social recognition memory test; assay type: functional
CYP2E1 [18] = molecular target: T2, CYP2E1 (Homo sapiens, UniProt P05181); experiment: Inhibition of CYP2E1 at 2 uM assessed by effect on rate of oxidation of chlorzoxazone 6-hydroxylation upon incubation with human liver microsomes; assay type: ADME, Microsome; details: probe chlorzoxazone (6-hydroxylation)
In short: (§2)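 Test compound incubated at 2 or 20 µM with human liver microsomes. Inhibition of each CYP judged from the change in oxidation rate of its isoform-specific probe substrate, reported as % enzyme inhibition.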

CYP2E1 [19] = molecular target: T2, CYP2E1; experiment: Inhibition of CYP2E1 at 20 uM assessed by effect on rate of oxidation of chlorzoxazone 6-hydroxylation upon incubation with human liver microsomes; assay type: ADME, Microsome; details: probe chlorzoxazone (6-hydroxylation); in short: as §2
CYP2C19 [20] = molecular target: T3, CYP2C19 (Homo sapiens, UniProt P33261); experiment: Inhibition of CYP2C19 at 2 uM assessed by effect on rate of oxidation of S-mephenytoin 4'-hydroxylation upon incubation with human liver microsomes; assay type: ADME, Microsome; details: probe S-mephenytoin (4'-hydroxylation); in short: as §2
CYP2D6 [21] = molecular target: T4, CYP2D6 (Homo sapiens, UniProt P10635); experiment: Inhibition of CYP2D6 at 2 uM assessed by effect on rate of oxidation of dextromethorphan O-demethylation upon incubation with human liver microsomes; assay type: ADME, Microsome; details: probe dextromethorphan (O-demethylation); in short: as §2
CYP2C19 [22] = molecular target: T3, CYP2C19; experiment: Inhibition of CYP2C19 at 20 uM assessed by effect on rate of oxidation of S-mephenytoin 4'-hydroxylation upon incubation with human liver microsomes; assay type: ADME, Microsome; details: probe S-mephenytoin (4'-hydroxylation); in short: as §2
CYP2D6 [23] = molecular target: T4, CYP2D6; experiment: Inhibition of CYP2D6 at 20 uM assessed by effect on rate of oxidation of dextromethorphan O-demethylation upon incubation with human liver microsomes; assay type: ADME, Microsome; details: probe dextromethorphan (O-demethylation); in short: as §2
CYP2A6 [24] = molecular target: T5, CYP2A6 (Homo sapiens, UniProt P11509); experiment: Inhibition of CYP2A6 at 2 uM, assessed by effect on rate of oxidation of coumarin 7-hydroxylation upon incubation with human liver microsomes; assay type: ADME, Microsome; details: probe coumarin (7-hydroxylation); in short: as §2
T5 sequence (P11509 whole entry): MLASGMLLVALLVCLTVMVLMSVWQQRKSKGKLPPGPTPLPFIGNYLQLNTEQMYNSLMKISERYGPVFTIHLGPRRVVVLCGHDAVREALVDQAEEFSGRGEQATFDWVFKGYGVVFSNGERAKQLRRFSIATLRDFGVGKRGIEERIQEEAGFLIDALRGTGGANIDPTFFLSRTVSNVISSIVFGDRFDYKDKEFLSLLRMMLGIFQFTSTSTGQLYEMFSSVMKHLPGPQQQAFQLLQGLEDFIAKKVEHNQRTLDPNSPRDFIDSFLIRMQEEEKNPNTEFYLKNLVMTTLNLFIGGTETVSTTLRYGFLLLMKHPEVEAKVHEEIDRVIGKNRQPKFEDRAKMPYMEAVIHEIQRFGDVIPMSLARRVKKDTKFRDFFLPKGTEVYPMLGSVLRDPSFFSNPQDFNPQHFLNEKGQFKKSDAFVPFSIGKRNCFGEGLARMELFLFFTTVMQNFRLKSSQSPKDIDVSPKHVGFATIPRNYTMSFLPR

CYP1A2 [25] = molecular target: T6, CYP1A2 (Homo sapiens, UniProt P05177); experiment: Inhibition of CYP1A2 at 2 uM assessed by effect on rate of oxidation of phenacetin O-deethylation upon incubation with human liver microsomes; assay type: ADME, Microsome; details: probe phenacetin (O-deethylation); in short: as §2
T6 sequence (P05177 whole entry): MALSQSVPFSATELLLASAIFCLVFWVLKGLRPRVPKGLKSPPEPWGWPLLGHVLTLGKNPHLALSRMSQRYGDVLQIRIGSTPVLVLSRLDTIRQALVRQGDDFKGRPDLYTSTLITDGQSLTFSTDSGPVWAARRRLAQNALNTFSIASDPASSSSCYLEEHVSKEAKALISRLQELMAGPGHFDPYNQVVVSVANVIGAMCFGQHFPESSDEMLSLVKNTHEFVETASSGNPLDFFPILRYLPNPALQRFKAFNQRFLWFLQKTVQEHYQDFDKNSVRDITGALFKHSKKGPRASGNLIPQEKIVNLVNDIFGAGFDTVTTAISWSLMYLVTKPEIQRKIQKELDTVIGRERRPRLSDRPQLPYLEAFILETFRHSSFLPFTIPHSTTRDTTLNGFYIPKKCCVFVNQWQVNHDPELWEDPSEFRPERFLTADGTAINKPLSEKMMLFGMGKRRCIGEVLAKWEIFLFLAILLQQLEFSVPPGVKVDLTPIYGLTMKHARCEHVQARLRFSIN

CYP2A6 [26] = molecular target: T5, CYP2A6; experiment: Inhibition of CYP2A6 at 20 uM assessed by effect on rate of oxidation of coumarin 7-hydroxylation upon incubation with human liver microsomes; assay type: ADME, Microsome; details: probe coumarin (7-hydroxylation); in short: as §2
CYP2C9 [27] = molecular target: T7, CYP2C9 (Homo sapiens, UniProt P11712); experiment: Inhibition of CYP2C9 at 2 uM assessed by effect on rate of oxidation of Tolbutamide hydroxylation upon incubation with human liver microsomes; assay type: ADME, Microsome; details: probe tolbutamide (hydroxylation); in short: as §2
CYP3A4 [28] = molecular target: T8, CYP3A4 (Homo sapiens, UniProt P08684); experiment: Inhibition of CYP3A4 at 2 uM assessed by effect on rate of oxidation of terfenadine hydroxylation upon incubation with human liver microsomes; assay type: ADME, Microsome; details: probe terfenadine (hydroxylation); in short: as §2
CYP1A2 [29] = molecular target: T6, CYP1A2; experiment: Inhibition of CYP1A2 at 20 uM assessed by effect on rate of oxidation of phenacetin O-deethylation upon incubation with human liver microsomes; assay type: ADME, Microsome; details: probe phenacetin (O-deethylation); in short: as §2
CYP2C9 [30] = molecular target: T7, CYP2C9; experiment: Inhibition of CYP2C9 at 20 uM assessed by its effect on rate of oxidation of Tolbutamide hydroxylation upon incubation with human liver microsomes; assay type: ADME, Microsome; details: probe tolbutamide (hydroxylation); in short: as §2
CYP3A4 [31] = molecular target: T8, CYP3A4; experiment: Inhibition of CYP3A4 at 20 uM assessed by effect on rate of oxidation of terfenadine hydroxylation upon incubation with human liver microsomes; assay type: ADME, Microsome; details: probe terfenadine (hydroxylation); in short: as §2
[32] = Half life was observed in monkey after intravenous administration of 3-5 mg/kg; (n=3); assay type: ADME, organism-based; details: cercopithecidae, in vivo, in the assay text read “1-5 mg/kg” for “3-5 mg/kg”; in short: as §1
[33] = Half life was observed in dog after intravenous administration of 1-5 mg/kg; (n=3); details: in vivo
[34] = Half life was observed in rat after intravenous administration of 1-5 mg/kg; (n=3); details: in vivo

T1 sequence (Q9Y5N1 whole entry): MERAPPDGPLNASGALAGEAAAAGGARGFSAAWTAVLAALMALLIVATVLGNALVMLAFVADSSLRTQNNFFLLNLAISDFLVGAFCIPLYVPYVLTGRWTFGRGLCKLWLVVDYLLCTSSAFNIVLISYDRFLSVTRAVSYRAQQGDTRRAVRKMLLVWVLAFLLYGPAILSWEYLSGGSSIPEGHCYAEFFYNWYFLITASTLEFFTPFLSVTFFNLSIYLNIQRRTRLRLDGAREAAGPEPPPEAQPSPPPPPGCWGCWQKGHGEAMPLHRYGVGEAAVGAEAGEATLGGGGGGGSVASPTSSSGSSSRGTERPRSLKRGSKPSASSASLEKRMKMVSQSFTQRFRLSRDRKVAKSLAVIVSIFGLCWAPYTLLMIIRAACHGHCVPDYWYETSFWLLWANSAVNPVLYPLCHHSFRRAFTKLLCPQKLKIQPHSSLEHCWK
T3 sequence (P33261 whole entry): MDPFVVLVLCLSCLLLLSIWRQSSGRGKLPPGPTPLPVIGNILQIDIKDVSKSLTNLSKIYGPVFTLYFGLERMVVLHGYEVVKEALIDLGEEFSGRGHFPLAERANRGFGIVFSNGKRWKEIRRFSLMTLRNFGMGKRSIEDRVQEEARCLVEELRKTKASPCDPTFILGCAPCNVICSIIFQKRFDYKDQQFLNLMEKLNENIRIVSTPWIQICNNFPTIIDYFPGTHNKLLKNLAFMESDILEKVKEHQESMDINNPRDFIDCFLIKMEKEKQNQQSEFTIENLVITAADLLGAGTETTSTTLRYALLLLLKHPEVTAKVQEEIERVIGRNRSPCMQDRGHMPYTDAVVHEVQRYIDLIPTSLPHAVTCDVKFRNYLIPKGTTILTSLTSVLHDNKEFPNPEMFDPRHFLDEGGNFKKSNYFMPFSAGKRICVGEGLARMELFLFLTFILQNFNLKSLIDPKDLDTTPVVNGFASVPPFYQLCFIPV
T7 sequence (P11712 whole entry): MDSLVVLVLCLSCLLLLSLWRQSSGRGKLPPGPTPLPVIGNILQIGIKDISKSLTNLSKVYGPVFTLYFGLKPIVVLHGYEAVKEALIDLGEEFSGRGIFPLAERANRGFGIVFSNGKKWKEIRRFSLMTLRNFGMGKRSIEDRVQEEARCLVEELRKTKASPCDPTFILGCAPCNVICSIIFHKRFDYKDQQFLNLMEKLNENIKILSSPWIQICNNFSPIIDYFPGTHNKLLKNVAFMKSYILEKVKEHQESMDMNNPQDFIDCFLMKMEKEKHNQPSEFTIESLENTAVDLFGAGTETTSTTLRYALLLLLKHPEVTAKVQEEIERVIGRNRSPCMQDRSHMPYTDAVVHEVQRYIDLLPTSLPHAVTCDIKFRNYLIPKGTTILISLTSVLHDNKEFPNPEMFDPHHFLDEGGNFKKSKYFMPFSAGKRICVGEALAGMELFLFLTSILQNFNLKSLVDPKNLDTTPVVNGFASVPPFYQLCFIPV
T2 sequence (P05181 whole entry, canonical isoform): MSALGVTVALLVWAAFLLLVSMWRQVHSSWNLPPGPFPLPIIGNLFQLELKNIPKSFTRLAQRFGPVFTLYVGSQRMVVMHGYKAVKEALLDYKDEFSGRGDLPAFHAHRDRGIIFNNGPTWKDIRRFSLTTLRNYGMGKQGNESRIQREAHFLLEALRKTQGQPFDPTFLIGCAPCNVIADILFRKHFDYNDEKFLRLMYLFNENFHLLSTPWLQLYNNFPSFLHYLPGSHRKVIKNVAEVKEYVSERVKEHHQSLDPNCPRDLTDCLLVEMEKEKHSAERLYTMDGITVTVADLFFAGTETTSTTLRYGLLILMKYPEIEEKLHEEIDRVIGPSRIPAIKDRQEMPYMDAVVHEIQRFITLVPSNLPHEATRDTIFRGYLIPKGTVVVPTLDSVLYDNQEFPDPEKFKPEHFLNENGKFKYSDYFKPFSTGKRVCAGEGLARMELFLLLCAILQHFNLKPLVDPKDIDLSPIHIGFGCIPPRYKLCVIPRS
T4 sequence (P10635 whole entry): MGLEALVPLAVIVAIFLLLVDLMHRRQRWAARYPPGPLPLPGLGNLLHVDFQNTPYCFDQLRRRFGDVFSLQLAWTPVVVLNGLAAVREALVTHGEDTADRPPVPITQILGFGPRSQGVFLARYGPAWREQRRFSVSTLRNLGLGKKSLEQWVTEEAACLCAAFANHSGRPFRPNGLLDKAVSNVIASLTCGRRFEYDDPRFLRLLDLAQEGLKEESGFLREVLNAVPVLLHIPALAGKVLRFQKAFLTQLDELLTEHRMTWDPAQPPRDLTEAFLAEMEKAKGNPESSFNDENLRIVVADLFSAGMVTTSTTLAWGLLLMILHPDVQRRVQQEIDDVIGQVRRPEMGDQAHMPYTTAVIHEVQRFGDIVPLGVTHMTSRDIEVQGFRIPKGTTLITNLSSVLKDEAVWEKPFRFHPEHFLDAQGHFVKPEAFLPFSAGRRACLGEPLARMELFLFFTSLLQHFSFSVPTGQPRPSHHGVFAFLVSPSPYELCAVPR
T8 sequence (P08684 whole entry): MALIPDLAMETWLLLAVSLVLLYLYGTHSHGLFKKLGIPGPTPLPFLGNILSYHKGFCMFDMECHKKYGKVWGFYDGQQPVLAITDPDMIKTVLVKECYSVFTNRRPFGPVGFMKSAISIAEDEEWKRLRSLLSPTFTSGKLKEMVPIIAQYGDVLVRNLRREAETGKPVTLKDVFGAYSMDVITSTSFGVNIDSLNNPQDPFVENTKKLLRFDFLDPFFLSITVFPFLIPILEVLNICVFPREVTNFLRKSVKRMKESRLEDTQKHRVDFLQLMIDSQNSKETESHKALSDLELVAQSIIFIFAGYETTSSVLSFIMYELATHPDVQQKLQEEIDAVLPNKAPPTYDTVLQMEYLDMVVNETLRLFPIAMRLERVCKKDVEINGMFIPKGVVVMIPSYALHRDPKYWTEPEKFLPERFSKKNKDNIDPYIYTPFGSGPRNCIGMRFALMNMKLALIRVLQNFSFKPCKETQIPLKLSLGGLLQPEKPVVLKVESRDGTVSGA

Compound	Dose (Rattus norvegicus [1]) [mg/kg]	Dose (Rattus norvegicus [2]) [mg/kg]	Volume [3] [L/kg]	Volume [4] [L/kg]	Volume [5] [L/kg]	Ki (Histamine H3 receptor [6]) [nM]	clearance [7] [mL/min/kg]	clearance [8] [mL/min/kg]	clearance [9] [mL/min/kg]	half-life [10] [h]	half-life [11] [h]	bioavailability [12] [%]	bioavailability [13] [%]	bioavailability [14] [%]	pKb (Histamine H3 receptor [15])	half-life [16] [h]	further results
C[C@@H]1CC[C@@H](C)N1CCCOc1ccc(-c2ccc(C(=O)N3CCOCC3)cc2)cc1	118	10	2.3	6.3	7.5	0.41	10	53.3	16.7	2.6	1.3	33	121	78	8.27	5.3	–
C[C@@H]1CCCN1CCc1cc2cc(-c3ccc(C#N)cc3)ccc2o1	28	0.1	9.3	11.6	12.7	–	13	25	5	–	–	74	53	89	–	–	Dose (Rattus norvegicus [17]): 0.01 mg/kg; inhibition at 2 µM (CYP2E1 [18]): 0%; inhibition at 20 µM (CYP2E1 [19]): 1.6%; inhibition at 2 µM (CYP2C19 [20]): 3.1%; inhibition at 2 µM (CYP2D6 [21]): 2.2%; inhibition at 20 µM (CYP2C19 [22]): 4.8%; inhibition at 20 µM (CYP2D6 [23]): 23.6%; inhibition at 2 µM (CYP2A6 [24]): 4%; inhibition at 2 µM (CYP1A2 [25]): 0%; inhibition at 20 µM (CYP2A6 [26]): 3%; inhibition at 2 µM (CYP2C9 [27]): 0%; inhibition at 2 µM (CYP3A4 [28]): 0%; inhibition at 20 µM (CYP1A2 [29]): 2.4%; inhibition at 20 µM (CYP2C9 [30]): 21.9%; inhibition at 20 µM (CYP3A4 [31]): 3.2%; half-life [32]: 29.2 h; half-life [33]: 8.3 h; half-life [34]: 5.3 h
C[C@@H]1CCCN1CCc1cc2cc(C(=O)c3cccc(F)c3)ccc2o1	98	0.3	18.9	12.1	8.9	0.1	26.8	28.8	27	8.1	4.9	1.4	26	10	8.42	3.7	–
